The results in this text go back to ChEMBL document CHEMBL3046615, “Isolation of nematicidal compounds from Tagetes patula L. yellow flowers: structure-activity relationship studies against cyst nematode Heterodera zeae infective stage larvae” (2011).

Activity calls are given as the source filed them. No cut-off for these calls is given here.

As usually defined, the mortality is the share of the test organisms that died.

Test [1] relates to Heterodera zeae. The test is described as follows: Nematicidal activity against Heterodera zeae infective stage larvae assessed as nematode mortality at 0.5% under light conditions measured 5 to 60 min post dose by stereoscopic microscopy. Type of test: functional, organism-based. The procedure, abridged: (§1)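 H. zeae freshly hatched second-stage juveniles, 100 per plate, three replicates, at 28 ± 2 °C under light or in a dark box. Dilutions are % of a stock: 30 mg/mL for extracts/fractions, 1 mg/mL for pure compounds. Methanol-, DMSO- or water-soluble samples were tested in glass cavity blocks. Petroleum ether-soluble samples were air-dried in the block and covered with agar pieces bearing cultured larvae. Mortality was followed over 5–60 min; each value is the mean of three experiments.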

The subject of test [2] is Heterodera zeae. Briefly: Nematicidal activity against Heterodera zeae infective stage larvae assessed as nematode mortality at 0.25% under light conditions measured 24 hr post dose by stereoscopic microscopy. It counts as functional. Summed up: (§2)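 Freshly hatched H. zeae second-stage juveniles, 100 per Petri plate, three replicates. Samples in MeOH, DMSO or water were tested in glass cavity blocks; petroleum ether samples were dried onto the block and larvae transferred on agar pieces. Percentages are dilutions of 30 mg/mL stocks (extracts/fractions) or 1 mg/mL stocks (pure compounds). Incubated at 28 ± 2 °C in light or dark box; mortality averaged over three replicates.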

Test [3] relates to Heterodera zeae. The test is described as follows: Nematicidal activity against Heterodera zeae infective stage larvae assessed as nematode mortality at 0.25% under light conditions measured 5 to 60 min post dose by stereoscopic microscopy. Type of test: functional, organism-based. Summed up:
as §1

The test system of test [4] is Heterodera zeae. The test is described as follows: Nematicidal activity against Heterodera zeae infective stage larvae assessed as nematode mortality at 1% under light conditions measured 5 to 60 min post dose by stereoscopic microscopy. Type of test: functional, organism-based. The procedure, abridged: as §1
Test [5] has as its system Heterodera zeae. The test is described as follows: Nematicidal activity against Heterodera zeae infective stage larvae assessed as nematode mortality at 0.25% under dark conditions measured 5 to 60 min post dose by stereoscopic microscopy. It counts as functional, organism-based. The procedure, abridged:
as §1

For test [6], the system named is Heterodera zeae. Briefly: Nematicidal activity against Heterodera zeae infective stage larvae assessed as nematode mortality at 5% under dark conditions measured 5 to 60 min post dose by stereoscopic microscopy. It counts as functional, organism-based. The procedure, abridged:
as §1

In test [7] the test system is Heterodera zeae. Briefly: Nematicidal activity against Heterodera zeae infective stage larvae assessed as nematode mortality at 0.5% under dark conditions measured 5 to 60 min post dose by stereoscopic microscopy. It counts as functional, organism-based. Summed up:
as §1

In test [8] the test system is Heterodera zeae. Briefly: Nematicidal activity against Heterodera zeae infective stage larvae assessed as nematode mortality at 1% under light conditions measured 24 hr post dose by stereoscopic microscopy. Type of test: functional. Summed up:
as §2

The test system of test [9] is Heterodera zeae. The test is described as follows: Nematicidal activity against Heterodera zeae infective stage larvae assessed as nematode mortality at 0.5% under dark conditions measured 24 hr post dose by stereoscopic microscopy. It counts as functional. The procedure, abridged: as §2
In test [10] the test system is Heterodera zeae. Briefly: Nematicidal activity against Heterodera zeae infective stage larvae assessed as nematode mortality at 0.125% under dark conditions measured 5 to 60 min post dose by stereoscopic microscopy. Type of test: functional, organism-based. Summed up:
as §1

In test [11] the test system is Heterodera zeae. The test is described as follows: Nematicidal activity against Heterodera zeae infective stage larvae assessed as nematode mortality at 0.25% under dark conditions measured 48 hr post dose by stereoscopic microscopy. It counts as functional. The procedure, abridged: as §2
Test [12] has as its system Heterodera zeae. Briefly: Nematicidal activity against Heterodera zeae infective stage larvae assessed as nematode mortality at 0.125% under light conditions measured 48 hr post dose by stereoscopic microscopy. Type of test: functional. The procedure, abridged:
as §2

Test [13] concerns Heterodera zeae. Briefly: Nematicidal activity against Heterodera zeae infective stage larvae assessed as nematode mortality at 0.5% under dark conditions measured 48 hr post dose by stereoscopic microscopy. Type of test: functional. Summed up:
as §2

For test [14], the system named is Heterodera zeae. The test is described as follows: Nematicidal activity against Heterodera zeae infective stage larvae assessed as nematode mortality at 0.25% under light conditions measured 48 hr post dose by stereoscopic microscopy. Type of test: functional. The procedure, abridged: as §2
Test [15] concerns Heterodera zeae. The test is described as follows: Nematicidal activity against Heterodera zeae infective stage larvae assessed as nematode mortality at 2% under light conditions measured 5 to 60 min post dose by stereoscopic microscopy. It counts as functional, organism-based. The procedure, abridged: as §1
Test [16] relates to Heterodera zeae. The test is described as follows: Nematicidal activity against Heterodera zeae infective stage larvae assessed as nematode mortality at 0.125% under dark conditions measured 24 hr post dose by stereoscopic microscopy. It counts as functional. The procedure, abridged: as §2
Test [17] has as its system Heterodera zeae. Briefly: Nematicidal activity against Heterodera zeae infective stage larvae assessed as nematode mortality at 0.125% under dark conditions measured 48 hr post dose by stereoscopic microscopy. Type of test: functional. Summed up: as §2
In test [18] the test system is Heterodera zeae. Briefly: Nematicidal activity against Heterodera zeae infective stage larvae assessed as nematode mortality at 0.25% under dark conditions measured 24 hr post dose by stereoscopic microscopy. Type of test: functional. Summed up: as §2
Test [19] concerns Heterodera zeae. The test is described as follows: Nematicidal activity against Heterodera zeae infective stage larvae assessed as nematode mortality at 0.125% under light conditions measured 5 to 60 min post dose by stereoscopic microscopy. Type of test: functional, organism-based. Summed up: as §1
The test system of test [20] is Heterodera zeae. Briefly: Nematicidal activity against Heterodera zeae infective stage larvae assessed as nematode mortality at 0.5% under light conditions measured 24 hr post dose by stereoscopic microscopy. It counts as functional. The procedure, abridged: as §2
In test [21] the test system is Heterodera zeae. The test is described as follows: Nematicidal activity against Heterodera zeae infective stage larvae assessed as nematode mortality at 5% under light conditions measured 5 to 60 min post dose by stereoscopic microscopy. It counts as functional, organism-based. The procedure, abridged: as §1
The test system of test [22] is Heterodera zeae. The test is described as follows: Nematicidal activity against Heterodera zeae infective stage larvae assessed as nematode mortality at 1% under dark conditions measured 24 hr post dose by stereoscopic microscopy. It counts as functional. The procedure, abridged:
as §2

The subject of test [23] is Heterodera zeae. The test is described as follows: Nematicidal activity against Heterodera zeae infective stage larvae assessed as nematode mortality at 1% under dark conditions measured 5 to 60 min post dose by stereoscopic microscopy. It counts as functional, organism-based. The procedure, abridged: as §1
The subject of test [24] is Heterodera zeae. Briefly: Nematicidal activity against Heterodera zeae infective stage larvae assessed as nematode mortality at 0.125% under light conditions measured 24 hr post dose by stereoscopic microscopy. Type of test: functional. The procedure, abridged: as §2
The test system of test [25] is Heterodera zeae. Briefly: Nematicidal activity against Heterodera zeae infective stage larvae assessed as nematode mortality at 2% under dark conditions measured 5 to 60 min post dose by stereoscopic microscopy. Type of test: functional, organism-based. Summed up: as §1
Test [26] concerns Heterodera zeae. Briefly: Nematicidal activity against Heterodera zeae infective stage larvae assessed as nematode mortality at 0.5% under light conditions measured 48 hr post dose by stereoscopic microscopy. Type of test: functional. Summed up:
as §2

Test [27] has as its system Heterodera zeae. The test is described as follows: Nematicidal activity against Heterodera zeae infective stage larvae assessed as nematode mortality at 1% under dark conditions measured 48 hr post dose by stereoscopic microscopy. It counts as functional. The procedure, abridged: as §2

On to `COc1cc(C(=O)O)cc(OC)c1OC` [3,4,5-TRIMETHOXYBENZOIC ACID], for which the outcome in test [1], in [3], in [4], in test [5], in test [6] and in test [7] was inactive. Also, the result in test [10], in test [15], in test [19], in test [21], in [23] and in [25] was inactive. For the same molecule, the mortality in test [2] amounted to 90%; in [8], 100%; in [9], 90%; in test [11], 100%; in test [12], 100%; in [13], 100%. Moreover, the mortality in test [14] is reported as 100%; in test [16] it was 80%; in test [17] it was 100%; in [18], 90%; in [20], 100%; in test [22], 100%. Moreover, the mortality in test [24] was found to be 90%.

For `c1csc(-c2ccc(-c3cccs3)s2)c1` [ALPHA-TERTHIENYL], the result in test [1], in [3], in test [4], in test [5], in [6] and in [7] was inactive. Also, the outcome in test [10], in test [15], in test [19], in test [21], in test [23] and in test [25] was inactive. Further, the mortality in [2], in test [8], in [9], in test [16], in test [18] and in [20] was 100% throughout. The mortality in [22] and in [24] was 100% each time.

As for `O=C(O)c1cc(O)c(O)c(O)c1` [GALLIC ACID], the outcome in test [1], in test [3], in [4], in [5], in test [6] and in test [7] was inactive. In addition, the outcome in test [10], in test [15], in [19], in test [21], in test [23] and in [25] was inactive. The mortality in test [2], in test [8], in test [9], in [16], in [18] and in test [20] was 100% in each case. Also, the mortality in [22] and in test [24] was 100% each time.

In the case of `CCCCC/C=C\C/C=C\CCCCCCCC(=O)O` [LINOLEIC ACID], the outcome in [1], in test [3], in test [4], in test [5], in [6] and in test [7] was inactive. For the same molecule, the result in test [10], in test [15], in test [19], in [21], in [23] and in test [25] was inactive. The mortality in test [2], in [8], in test [9], in test [16], in test [18] and in test [20] was 100% in each case. In addition, the mortality in test [22] and in test [24] was 100% in each case.

With `COC(=O)c1ccc(O)c(O)c1` [METHYL PROTOCATECHUATE], the result in test [1], in test [3], in test [4], in [5], in [6] and in test [7] was inactive. For the same molecule, the outcome in [10], in test [15], in test [19], in test [21], in test [23] and in [25] was inactive. The mortality in test [2] was 50%; in test [8], 100%; in test [9] it was 20%; in test [26], 100%; in test [11], 100%; in [12], 100%. For the same molecule, the mortality is 100% in [13]; 100% in test [14]; 10% in [16]; 100% in test [17]; 10% in test [18]; 70% in [20]. Besides, the mortality in [27] came to 100%; in test [22] it was 60%; in test [24], 50%.

In the case of `O=C(O)c1ccc(O)c(O)c1` [PROTOCATECHUIC ACID], the result in [1], in [3], in [4], in test [5], in test [6] and in test [7] was inactive. For the same molecule, the outcome in test [10], in test [15], in test [19], in [21], in [23] and in test [25] was inactive. Moreover, the mortality is 50% in test [2]; 100% in test [8]; 40% in test [9]; 100% in [26]; 100% in [11]; 100% in test [12]. Moreover, the mortality in test [13] came to 100%; in test [14], 100%; in [16], 10%; in test [17], 100%; in test [18] it was 10%; in test [20], 50%. For the same molecule, the mortality in test [27] worked out at 100%; in [22], 40%; in [24] it was 50%.
